Assay results reported in article PMC5632222 (Journal of pharmaceutical and biomedical analysis, 2017).

What was measured:
[1] = Plasma pharmacokinetics in a patient after IV infusion of VX-970; assay type: in vivo, human
In short: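 One patient received a 1 h IV infusion at 60 mg/m², with blood sampled from 0 to 72 h. Plasma (50 µL) was spiked with deuterated internal standard, precipitated with acetonitrile, diluted with water and run by positive-ESI MRM LC-MS/MS. Calibration spanned 3–5000 ng/mL, and the glucuronide channel was also monitored. PK parameters were derived non-compartmentally.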

[2] = Stability of VX-970 in human plasma; assay type: in vitro ADME
In short: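 Test compound was spiked into human plasma at QC levels of 5, 150 and 4000 ng/mL, in triplicate. Long-term stability: 8 months at -80 °C, read against freshly prepared standard curves. Freeze/thaw: 3 cycles, frozen at -80 °C and thawed on separate days, compared with fresh samples. Bench stability: 4 h at room temperature. Quantitation was by LC-MS/MS with deuterated internal standard.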

[3] = system: pooled female rat microsomes; assay: Glucuronidation incubation in permeabilized rat microsomes; assay type: in vitro ADME
In short: (§1)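 Pooled liver microsomes (human for line 1, female rat for line 2), permeabilized with 25 µg/mL alamethicin at 0.25 mg/mL protein in 0.1 M phosphate pH 7.4, 50 mM Tris-HCl, 10 mM MgCl₂. Test compound at 5,000 ng/mL; started with […]. Sampled at 0 and 60 min, quenched in acetonitrile, run in triplicate. LC-MS/MS read parent and the 639.5>433.5 glucuronide channel.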

[4] = system: pooled human liver microsomes; assay: Glucuronidation incubation in permeabilized human microsomes; assay type: in vitro ADME
In short: as §1

[5] = assay type: in vitro ADME; conditions: bile spiked human plasma, room temperature 4 h
In short: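 Bile from treated animals, containing the direct glucuronide, was spiked into human plasma. Parent compound was quantitated by LC-MS/MS before and after 4 h at room temperature. Bile was also spiked into phosphate buffers at pH 5, 6, 7, 8 and 9 with the same 4 h room-temperature hold. The glucuronide was monitored via the 639.5>433.5 channel.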

[6] = Stability of VX-970 in stock solution; assay type: physicochemical
[7] = one patient, 1 h IV infusion 60 mg/m^2, non-compartmental

CNCc1ccc(-c2cc(-c3nc(-c4ccc(S(=O)(=O)C(C)C)cc4)cnc3N)on2)cc1 [VX-970]
AUC(0-inf) ([1]; human, plasma, iv, 60 mg/m^2): 2500 ng·h/mL | AUC(0-t) ([1]; human, plasma, iv, 60 mg/m^2): 2430 ng·h/mL | Cmax ([1]; human, plasma, iv, 60 mg/m^2): 343 ng/mL | half-life ([1]; human, plasma, iv, 60 mg/m^2): 14 h | Cl [1, 7]: 24.0 L/h/m^2 | Vss [1, 7]: 386 L/m^2 | recovery at 8 months ([2]; human, plasma): 92.2 to 100% | Stability (%) ([2]; plasma 3 freeze-thaw cycles, −80 °C, QCH 4000 ng/mL): 98.1% | Stability (%) ([2]; plasma 3 freeze-thaw cycles, −80 °C, QCL 5 ng/mL): 98.1% | Stability (%) ([2]; plasma 3 freeze-thaw cycles, −80 °C, QCM 150 ng/mL): 99.6% | Stability (%) ([2]; plasma 8 months, −80 °C, QCH 4000 ng/mL): 96.2% | Stability (%) ([2]; plasma 8 months, −80 °C, QCL 5 ng/mL): 92.2% | Stability (%) ([2]; plasma 8 months, −80 °C, QCM 150 ng/mL): 100.1% | Stability (%) ([2]; plasma 4 h, ambient temp., QCH 4000 ng/mL): 100.2% | Stability (%) ([2]; plasma 4 h, ambient temp., QCL 5 ng/mL): 96.2% | Stability (%) ([2]; plasma 4 h, ambient temp., QCM 150 ng/mL): 96.0% | Metabolite in the 639.3>433.5 m/z glucuronide channel ([3]; rat microsome incubation of VX-970): No metabolite was observed | Drug remaining in the incubation mixture ([3]; rat microsomes 0.25 mg/mL, 5,000 ng/mL VX-970, UDPGA, 60 min): 87.5% | Drug remaining in the incubation mixture ([4]; human microsomes 0.25 mg/mL, 5,000 ng/mL VX-970, UDPGA, 60 min): 99.9% | Glucuronidation ([4]; permeabilized human microsomes, 5,000 ng/mL VX-970, 60 min): no glucuronidation | VX-970 concentrations in bile spiked plasma, % stable [5]: 96.5% | Stability (%) ([6]; stock solution 8 months, −80 °C, 100,000 ng/mL): 95.7% | Stability (%) ([6]; stock solution 6 h, ambient temp, 100,000 ng/mL): 96.7%
